High-throughput results (PubChem BioAssay)
MT1-MMP act inh = blockers of MT1-MMP proenzyme processing, primary screen, HT1080 RFP-PRO-GFP cells, GFP/RFP fluorescence; Matrix metalloproteinase-14 (Homo sapiens), P50281; GFP/RFP ratio fluorescence, overnight; percent of plate control window, DMSO zero; GFP/RFP ratio change, % at 20 µM; 360,000 tested, 0.061% active; AID 651647, 2012;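 active = GFP/RFP ratio change of at least 30% with cell ATP level not reduced by more than half and red fluorescence within 50% of control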
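Read-out: GFP/RFP fluorescence ratio; Test system: RFP-PRO-GFP reporter HT1080 cells; Compound dosing: single-point 20 µM compound, 1% DMSO; Times: overnight compound exposure at 37 °C.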
Neddyl block = inhibitors of cullin neddylation, primary screen, biochemical, TR-FRET, uHTS, NAE and Ubc12; 360,000 tested, 0.58% active; calls only at 25 µM; NEDD8-conjugating enzyme Ubc12 (Homo sapiens) + NEDD8-activating enzyme E1 regulatory …; in the data active = inhibition above about 36%
SKN-1 block = suppressors of acrylamide-induced Pgst-4::GFP reporter in worms, primary screen, SKN-1 inhibitor project, whole organism, uHTS, GFP/RFP fluorescence ratio, strain VP596 | C. elegans VP596 Pgst-4::GFP/RFP ratio, 24 h | inhibition, % at 21.8 µM | 360,000 tested, 0.49% active;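 active = interference check ratio from 0.5 to 1.5 plus GFP to RFP signal ratio inhibition reaching or exceeding a fixed threshold, cut at about 30% in these data, passing the limit was not always enough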
proKLK7 act = proKLK7 zymogen activators, primary screen, biochemical, fluorescence intensity; Kallikrein-7 (Homo sapiens), P49862; activation, % at 7 µM; purified proKLK7, EDANS-DABCYL substrate fluorescence; 100% is mature enzyme control, 0% vehicle; 370,000 tested, 0.9% active;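 active = activation above the mean of all tested compounds plus 3 SD, computed per campaign excluding outliers beyond control limits, cut at about 13% in these data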
Tn7 DDE FP = inhibitors of Tn7 peptide binding to fibrin DD(E), primary screen, biochemical, fluorescence polarization, human fibrin, Tn7 probe; Fibrinogen beta chain (Homo sapiens), P02675; 370,000 tested, 0.13% active; inhibition, % at 8.3 µM; FP displacement of FITC-Tn7 peptide from fibrin DD(E); 0% = median of compound wells per plate;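 active = inhibition above the mean of compounds falling within the control limits plus 3 SD of them, cut at about 14% in these data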;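 also: 0% = plate median of compound wells and 100% = 10 µM Aha-Tn7 peptide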
Target sequence (P02675 whole entry, looked up): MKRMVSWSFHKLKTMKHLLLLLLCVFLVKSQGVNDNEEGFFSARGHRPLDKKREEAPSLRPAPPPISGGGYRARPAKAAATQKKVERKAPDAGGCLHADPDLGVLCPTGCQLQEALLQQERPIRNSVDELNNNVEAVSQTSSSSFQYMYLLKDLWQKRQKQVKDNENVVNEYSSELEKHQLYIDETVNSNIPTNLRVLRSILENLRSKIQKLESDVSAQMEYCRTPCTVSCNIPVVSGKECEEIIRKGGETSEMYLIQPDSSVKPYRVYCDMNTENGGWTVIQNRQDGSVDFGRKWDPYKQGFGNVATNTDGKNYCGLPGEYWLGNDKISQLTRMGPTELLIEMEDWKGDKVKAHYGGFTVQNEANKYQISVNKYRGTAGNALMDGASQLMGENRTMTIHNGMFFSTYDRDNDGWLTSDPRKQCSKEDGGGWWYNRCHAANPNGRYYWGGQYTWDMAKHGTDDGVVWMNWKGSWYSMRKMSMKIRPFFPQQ
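System: human fibrin DD(E); quantity: Fibrin-DD(E) at 2 µM final; also added: fluorescent Tn7 probe at 0.1 µM; compound dosing: single nominal test concentration of 8.3 µM per compound; schedule: 10 min preincubation, 3 h with tracer, room temperature; detection: fluorescence polarization of the labelled Tn7 tracer; repeats: one replicate per compound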
DDE Tn6 FP inh = inhibitors of Tn6 peptide binding to fibrin DD(E), primary screen, biochemical, fluorescence polarization, human fibrin, Tn6 probe; Fibrinogen beta chain (Homo sapiens), P02675; Fibrin DD(E) TRITC-Tn6 fluorescence polarization displacement; inhibition, % at 8.3 µM; 370,000 tested, 0.21% active; AID 720509, 2013;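 active = inhibition above a per-campaign cutoff: mean of compounds within control limits plus 3 SD, cut at about 15% in these data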;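 also: 0% = median of all compound wells on the plate and 100% = blocking peptide control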
Tn6 DDE ctr = counter-screen for inhibitors of Tn6 peptide binding to fibrin DD(E) | shares compounds with DDE Tn6 FP inh | TRITC-Tn6 fluorescence polarization displacement; 0% = median of compound wells, not DMSO | inhibition, % at 8.3 µM | 680 tested, 2% active | AID 720621;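 active = inhibition above the mean of test compounds lying between the control limits plus 3 SD of those, cut at about 14% in these data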;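 also: 0% = median of compound wells and 100% = wells with Aha-Tn7 blocking peptide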
Tn6 DDE conf = inhibitors of Tn6 peptide binding to fibrin DD(E), confirmation, biochemical, fluorescence polarization, human fibrin, Tn6 probe; shares compounds with DDE Tn6 FP inh; FP displacement of TRITC-Tn6 peptide from DD(E); 0% = per-plate median of test wells; inhibition, % at 8.3 µM; 680 tested, 10% active; AID 720631, 2013;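 active = inhibition above the mean of compounds lying within the control limits plus 3 SD, cut at about 16% in these data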;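 also: 100% = high control wells holding a competing inhibitor peptide at 10 µM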
* marks the source's active call; other numbers are inactive results; i = inactive; x = not tested or not shown. Sampled rows, rich in hits. Any-hit rate of the full collection: about 2.2%.

SMILES	MT1-MMP act inh	Neddyl block	SKN-1 block	proKLK7 act	Tn7 DDE FP	DDE Tn6 FP inh	Tn6 DDE ctr	Tn6 DDE conf
Cc1ccccc1C(=O)N1CCC(C(=O)Nc2ccc(F)cc2)CC1	2	i	7	0	1	15*	4	-9
CC(C)C(Cl)=NOC(=O)Nc1ccc(S(N)(=O)=O)cc1	4	i	-10	0	-11	16*	7	8
CC(C)(C)n1cn[nH]c1=S	7	i	-14	0	-2	1	x	x
O=c1oc2ccccc2n1Cc1ccccc1Cl	3	i	-3	0	2	-2	x	x
CC(=O)c1ccc(N2CCN(CN3C(=O)CC4(CCCC4)C3=O)CC2)c(F)c1	-4	i	-22	0	-10	70*	8	2
CC(=O)c1sc2nc(C)cc(C)c2c1N	3	x	-7	4	7	5	x	x
COc1ccc2[nH]c(C)c(C(=O)CN3CCOCC3)c2c1	2	i	-10	0	-9	0	x	x
CCCCC1CC(CSC(=N)N)OC1=O (stereo not drawn)	1	i	6	0	6	18*	1	-4
CCC(Sc1nc2ncccc2[nH]1)C(=O)NC1CCCC1 (stereo not drawn)	2	i	-7	0	-1	18*	0	-1
NC(N)=NS(=O)(=O)c1ccc(NC(=S)NC(=O)/C=C/c2cccs2)cc1	2	i	15	-1	7	51*	-8	-8
c1ccc(CN2CCC(Nc3nc(-c4cccnc4)nc4ccccc34)CC2)cc1	-2	i	-8	0	-9	-1	x	x
O=C1CCC/C1=C/Nc1ccc2c(c1)OCO2	-10	i	25	-1	12	21*	3	3
NC(=O)C1(N2CCCCC2)CCN(C(=O)CSc2nc3ccccc3s2)CC1	-4	i	5	0	3	17*	3	2
CCN(CC)c1ccc2ccc(=O)oc2c1	0	x	7	11	6	2	x	x
CCCn1c(/C=C/c2ccccc2)nc2ccccc21	-3	x	0	0	5	-5	x	x
O=C(NCCCN1CCOCC1)c1ccc(Cl)cc1Cl	-3	i	4	0	-9	4	x	x
Cc1ccc(S(=O)(=O)N(C)C)cc1NC(=O)c1cccs1	0	i	-11	0	-1	17*	-2	-5
CC(C)C(=O)NCCc1nc2ccccc2n1CCOc1ccccc1	2	i	3	-1	1	15*	9	8
Cc1ccccc1C(=O)N1CCC(C(=O)Nc2ccccn2)CC1	6	i	0	-1	2	44*	1	-4
CS(=O)(=O)c1cccc(-c2csc(N3CCC(C(N)=O)CC3)n2)c1	6	i	19	0	-3	16*	6	-2
CCCCN(C(=O)COC(=O)CSc1cc(C)c2ccccc2n1)c1c(N)n(CCC)c(=O)[nH]c1=O	1	i	-8	0	2	11	x	x
CCc1cc(=O)oc2c3c(cc(OCC(=O)Nc4cccnc4)c12)OC(C)(C)CC3	10	x	20	-5	-8	6	x	x
CCOc1ccc(Nc2nc(N)c3ccccc3n2)cc1	22	i	3	0	7	2	x	x
CCCCCn1c(=O)[nH]c2cc(C(=O)NCCCN3CCC(C)CC3)ccc2c1=O	-6	i	0	-2	11	18*	-2	-8
CSc1ccc(Cl)c(C(=O)OCC(=O)NCc2ccco2)c1	-3	i	1	-1	5	-2	x	x
SMILES	MT1-MMP act inh	Neddyl block	SKN-1 block	proKLK7 act	Tn7 DDE FP	DDE Tn6 FP inh	Tn6 DDE ctr	Tn6 DDE conf
COC(=O)c1ccccc1OCCOc1ccccc1C(=O)OC	-1	i	-10	0	-3	12	x	x
O=C(COC(=O)c1cc[n+]([O-])cc1)NCCc1ccc(Cl)cc1Cl	0	i	2	0	0	0	x	x
CC(=O)OCc1nc2ccccc2s1	-5	i	3	0	9	0	x	x
COC(=O)[C@]12CCCCC=C1N(Cc1ccc3c(c1)OCO3)C(=O)[C@H](CC(=O)N1CCN(C(=O)c3ccco3)CC1)C2	4	i	-6	0	-6	0	x	x
O=S(=O)(Nc1cccc(-c2cn3cccnc3n2)c1)c1ccc(-c2ccccc2)cc1	4	x	-13	-12	-3	20*	1	-6
O=C(NCCc1ccccc1F)c1[nH]c(C(F)(F)F)nc1-c1ccccc1	-2	i	10	0	-2	-2	x	x
COc1ccc(C2(C)NC(=O)N(CC(=O)NC(C)c3ccc(CC(C)C)cc3)C2=O)cc1 (stereo not drawn)	-1	i	13	1	2	19*	9	0
COc1cc2c(cc1OC)C(=S)NC1(CCCC1)C2	-7	i	5	1	-3	-7	x	x
COc1ccc(C(=O)N(Cc2ccccc2)c2cccc(C)c2)cc1	-8	i	5	0	1	17*	1	-3
CCOC(=O)Cc1csc(NC(=O)COc2ccccc2)n1	2	i	23	0	-11	1	x	x
Cc1cc2cc(CNC(=O)Nc3cccc(Cl)c3)ccc2n1C	30	i	55	-1	3	70*	6	18*
